From ChEMBL document CHEMBL5303300, “EUbOPEN Chemogenomics Library - Multiplex” (2023)
Where “and” joins values, the source holds several entries; their conditions need not be identical. Identical values can stand only once.

Tested on: HEK-293T
Assay: Multiplex assay against HEK293T
Type: toxicity, cell-based
Settings: human, number of replicates 2
How it was run: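 Imaging took place on a CQ1 microscope at 37°C and 5% CO2 once compound had been added to live cells stained at seeding with Hoechst33342, BioTracker Green Microtubule Cytoskeleton Dye, MitoTracker Red and Annexin V Alexa Fluor 680. CellPathfinder machine-learning gating classed cells as Hoechst high-intensity objects or normal cells, classed normal cells as having healthy, pyknosed or fragmented nuclei, and classed pyknosed cells as mitotic or apoptotic. Tubulin, mitochondrial-mass and membrane-permeability phenotypes are per cents of the healthy-nucleus cells.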

[1] = 12 h, 1 µM, compound concentration 1 uM
[2] = 12 h, 10 µM, compound concentration 10 uM
[3] = 24 h, 1 µM, compound concentration 1 uM
[4] = 24 h, 10 µM, compound concentration 10 uM
[5] = 48 h, 1 µM, compound concentration 1 uM
[6] = 48 h, 10 µM, compound concentration 10 uM

Structure (SMILES): C[C@H](N)Cn1ccc2cc(F)c(Cl)cc21.O=C(O)/C=C/C(=O)O
- Population Apoptotic (%) [1]: 38% and 46%
- Population Fragmented Nuclei (%) [1]: 3% and 2%
- Population Healthy Nuclei (%) [1]: 82% and 85%
- Population Hoechst High Intensity Objects (%) [1]: 8%
- Population Membrane Permeable-Phenotype (%) [1]: 1%
- Population Mitochondria Different-Phenotype (%) [1]: 17% and 15%
- Population Mitotic Cells (%) [1]: 61% and 53%
- Population Normal (%) [1]: 91%
- Population Pyknosed Nuclei (%) [1]: 14% and 11%
- Population Tubulin-Different-Phenotype (%) [1]: 59% and 53%
- Total Cell Count [1]: 737 and 645
- Population Apoptotic (%) [2]: 58% and 55%
- Population Fragmented Nuclei (%) [2]: 4% and 5%
- Population Healthy Nuclei (%) [2]: 83% and 79%
- Population Hoechst High Intensity Objects (%) [2]: 8% and 9%
- Population Membrane Permeable-Phenotype (%) [2]: 5% and 1%
- Population Mitochondria Different-Phenotype (%) [2]: 28% and 20%
- Population Mitotic Cells (%) [2]: 41% and 44%
- Population Normal (%) [2]: 91% and 90%
- Population Pyknosed Nuclei (%) [2]: 12% and 14%
- Population Tubulin-Different-Phenotype (%) [2]: 81% and 72%
- Total Cell Count [2]: 443 and 563
- Population Apoptotic (%) [3]: 52% and 57%
- Population Fragmented Nuclei (%) [3]: 10% and 6%
- Population Healthy Nuclei (%) [3]: 77% and 82%
- Population Hoechst High Intensity Objects (%) [3]: 7%
- Population Membrane Permeable-Phenotype (%) [3]: 1% and 2%
- Population Mitochondria Different-Phenotype (%) [3]: 6% and 4%
- Population Mitotic Cells (%) [3]: 47% and 42%
- Population Normal (%) [3]: 92%
- Population Pyknosed Nuclei (%) [3]: 12% and 10%
- Population Tubulin-Different-Phenotype (%) [3]: 32% and 28%
- Total Cell Count [3]: 1141 and 1024
- Population Apoptotic (%) [4]: 63% and 59%
- Population Fragmented Nuclei (%) [4]: 8% and 7%
- Population Healthy Nuclei (%) [4]: 83% and 84%
- Population Hoechst High Intensity Objects (%) [4]: 9% and 11%
- Population Membrane Permeable-Phenotype (%) [4]: 2% and 3%
- Population Mitochondria Different-Phenotype (%) [4]: 16% and 8%
- Population Mitotic Cells (%) [4]: 36% and 40%
- Population Normal (%) [4]: 90% and 88%
- Population Pyknosed Nuclei (%) [4]: 7% and 8%
- Population Tubulin-Different-Phenotype (%) [4]: 72% and 40%
- Total Cell Count [4]: 634 and 884
- Population Apoptotic (%) [5]: 18% and 17%
- Population Fragmented Nuclei (%) [5]: 17% and 11%
- Population Healthy Nuclei (%) [5]: 80% and 85%
- Population Hoechst High Intensity Objects (%) [5]: 9%
- Population Membrane Permeable-Phenotype (%) [5]: 5% and 3%
- Population Mitochondria Different-Phenotype (%) [5]: 0%
- Population Mitotic Cells (%) [5]: 81% and 82%
- Population Normal (%) [5]: 90%
- Population Pyknosed Nuclei (%) [5]: 2%
- Population Tubulin-Different-Phenotype (%) [5]: 14% and 11%
- Total Cell Count [5]: 2886 and 2112
- Population Apoptotic (%) [6]: 40% and 17%
- Population Fragmented Nuclei (%) [6]: 15% and 12%
- Population Healthy Nuclei (%) [6]: 80% and 84%
- Population Hoechst High Intensity Objects (%) [6]: 11% and 7%
- Population Membrane Permeable-Phenotype (%) [6]: 8% and 4%
- Population Mitochondria Different-Phenotype (%) [6]: 1%
- Population Mitotic Cells (%) [6]: 59% and 82%
- Population Normal (%) [6]: 88% and 92%
- Population Pyknosed Nuclei (%) [6]: 3%
- Population Tubulin-Different-Phenotype (%) [6]: 36% and 20%
- Total Cell Count [6]: 1535 and 2025

Structure (SMILES): CN1CCN(c2ccc(-n3cc(-c4ccncc4OCC4CCNCC4)cn3)cc2)CC1
- Population Apoptotic (%) [1]: 50% and 48%
- Population Fragmented Nuclei (%) [1]: 4% and 3%
- Population Healthy Nuclei (%) [1]: 86% and 85%
- Population Hoechst High Intensity Objects (%) [1]: 7% and 5%
- Population Membrane Permeable-Phenotype (%) [1]: 4% and 2%
- Population Mitochondria Different-Phenotype (%) [1]: 9% and 10%
- Population Mitotic Cells (%) [1]: 50% and 51%
- Population Normal (%) [1]: 92% and 94%
- Population Pyknosed Nuclei (%) [1]: 9% and 11%
- Population Tubulin-Different-Phenotype (%) [1]: 38%
- Total Cell Count [1]: 587 and 556
- Population Apoptotic (%) [2]: 88% and 66%
- Population Fragmented Nuclei (%) [2]: 1%
- Population Healthy Nuclei (%) [2]: 94% and 95%
- Population Hoechst High Intensity Objects (%) [2]: 3% and 5%
- Population Membrane Permeable-Phenotype (%) [2]: 4% and 6%
- Population Mitochondria Different-Phenotype (%) [2]: 28% and 17%
- Population Mitotic Cells (%) [2]: 11% and 33%
- Population Normal (%) [2]: 96% and 94%
- Population Pyknosed Nuclei (%) [2]: 3% and 2%
- Population Tubulin-Different-Phenotype (%) [2]: 71% and 76%
- Total Cell Count [2]: 452 and 604
- Population Apoptotic (%) [3]: 29% and 50%
- Population Fragmented Nuclei (%) [3]: 6% and 7%
- Population Healthy Nuclei (%) [3]: 84% and 83%
- Population Hoechst High Intensity Objects (%) [3]: 8% and 7%
- Population Membrane Permeable-Phenotype (%) [3]: 3% and 1%
- Population Mitochondria Different-Phenotype (%) [3]: 2% and 6%
- Population Mitotic Cells (%) [3]: 70% and 50%
- Population Normal (%) [3]: 91% and 92%
- Population Pyknosed Nuclei (%) [3]: 8% and 9%
- Population Tubulin-Different-Phenotype (%) [3]: 18% and 21%
- Total Cell Count [3]: 857 and 751
- Population Apoptotic (%) [4]: 66% and 54%
- Population Fragmented Nuclei (%) [4]: 4% and 3%
- Population Healthy Nuclei (%) [4]: 93% and 94%
- Population Hoechst High Intensity Objects (%) [4]: 7% and 6%
- Population Membrane Permeable-Phenotype (%) [4]: 6% and 8%
- Population Mitochondria Different-Phenotype (%) [4]: 20% and 11%
- Population Mitotic Cells (%) [4]: 33% and 45%
- Population Normal (%) [4]: 92% and 93%
- Population Pyknosed Nuclei (%) [4]: 1%
- Population Tubulin-Different-Phenotype (%) [4]: 75% and 80%
- Total Cell Count [4]: 463 and 591
- Population Apoptotic (%) [5]: 11% and 20%
- Population Fragmented Nuclei (%) [5]: 16% and 11%
- Population Healthy Nuclei (%) [5]: 79% and 85%
- Population Hoechst High Intensity Objects (%) [5]: 10% and 9%
- Population Membrane Permeable-Phenotype (%) [5]: 3%
- Population Mitochondria Different-Phenotype (%) [5]: 0% and 2%
- Population Mitotic Cells (%) [5]: 88% and 80%
- Population Normal (%) [5]: 89% and 90%
- Population Pyknosed Nuclei (%) [5]: 4% and 3%
- Population Tubulin-Different-Phenotype (%) [5]: 7% and 11%
- Total Cell Count [5]: 1935 and 1522
- Population Apoptotic (%) [6]: 81% and 57%
- Population Fragmented Nuclei (%) [6]: 11% and 10%
- Population Healthy Nuclei (%) [6]: 86% and 85%
- Population Hoechst High Intensity Objects (%) [6]: 9%
- Population Membrane Permeable-Phenotype (%) [6]: 4%
- Population Mitochondria Different-Phenotype (%) [6]: 6% and 10%
- Population Mitotic Cells (%) [6]: 18% and 42%
- Population Normal (%) [6]: 90%
- Population Pyknosed Nuclei (%) [6]: 1% and 3%
- Population Tubulin-Different-Phenotype (%) [6]: 56% and 45%
- Total Cell Count [6]: 617 and 528

Structure (SMILES): CC1(C)C(=O)N([C@H]2CCc3c(O)cccc32)c2nc(Nc3cccc(CN4CCCC4)c3)ncc21
- Population Apoptotic (%) [1]: 51% and 69%
- Population Fragmented Nuclei (%) [1]: 1% and 2%
- Population Healthy Nuclei (%) [1]: 83% and 87%
- Population Hoechst High Intensity Objects (%) [1]: 19% and 21%
- Population Membrane Permeable-Phenotype (%) [1]: 1%
- Population Mitochondria Different-Phenotype (%) [1]: 70% and 76%
- Population Mitotic Cells (%) [1]: 48% and 30%
- Population Normal (%) [1]: 80% and 78%
- Population Pyknosed Nuclei (%) [1]: 14% and 10%
- Population Tubulin-Different-Phenotype (%) [1]: 89% and 94%
- Total Cell Count [1]: 252 and 277
- Population Apoptotic (%) [2]: 80% and 74%
- Population Fragmented Nuclei (%) [2]: 1% and 2%
- Population Healthy Nuclei (%) [2]: 80% and 77%
- Population Hoechst High Intensity Objects (%) [2]: 18% and 19%
- Population Membrane Permeable-Phenotype (%) [2]: 2% and 0%
- Population Mitochondria Different-Phenotype (%) [2]: 93% and 97%
- Population Mitotic Cells (%) [2]: 19% and 25%
- Population Normal (%) [2]: 81% and 80%
- Population Pyknosed Nuclei (%) [2]: 17% and 20%
- Population Tubulin-Different-Phenotype (%) [2]: 96% and 97%
- Total Cell Count [2]: 216 and 218
- Population Apoptotic (%) [3]: 88% and 33%
- Population Fragmented Nuclei (%) [3]: 4% and 3%
- Population Healthy Nuclei (%) [3]: 88% and 86%
- Population Hoechst High Intensity Objects (%) [3]: 17% and 25%
- Population Membrane Permeable-Phenotype (%) [3]: 2% and 3%
- Population Mitochondria Different-Phenotype (%) [3]: 60% and 63%
- Population Normal (%) [3]: 82% and 74%
- Population Pyknosed Nuclei (%) [3]: 7% and 9%
- Population Tubulin-Different-Phenotype (%) [3]: 92% and 89%
- Total Cell Count [3]: 296 and 243
- Population Apoptotic (%) [4]: 90% and 88%
- Population Fragmented Nuclei (%) [4]: 4% and 3%
- Population Healthy Nuclei (%) [4]: 77% and 75%
- Population Hoechst High Intensity Objects (%) [4]: 21%
- Population Membrane Permeable-Phenotype (%) [4]: 3% and 1%
- Population Mitochondria Different-Phenotype (%) [4]: 94% and 96%
- Population Mitotic Cells (%) [4]: 9% and 11%
- Population Normal (%) [4]: 78%
- Population Pyknosed Nuclei (%) [4]: 18% and 21%
- Population Tubulin-Different-Phenotype (%) [4]: 96% and 94%
- Total Cell Count [4]: 220 and 205
- Population Apoptotic (%) [5]: 61% and 45%
- Population Fragmented Nuclei (%) [5]: 7% and 6%
- Population Healthy Nuclei (%) [5]: 87% and 89%
- Population Hoechst High Intensity Objects (%) [5]: 20% and 17%
- Population Membrane Permeable-Phenotype (%) [5]: 2% and 0%
- Population Mitochondria Different-Phenotype (%) [5]: 26% and 29%
- Population Mitotic Cells (%) [5]: 38% and 54%
- Population Normal (%) [5]: 79% and 82%
- Population Pyknosed Nuclei (%) [5]: 4%
- Population Tubulin-Different-Phenotype (%) [5]: 84% and 87%
- Total Cell Count [5]: 362 and 302
- Population Apoptotic (%) [6]: 88% and 89%
- Population Fragmented Nuclei (%) [6]: 3% and 1%
- Population Healthy Nuclei (%) [6]: 71% and 74%
- Population Hoechst High Intensity Objects (%) [6]: 22% and 24%
- Population Membrane Permeable-Phenotype (%) [6]: 0%
- Population Mitochondria Different-Phenotype (%) [6]: 94%
- Population Mitotic Cells (%) [6]: 11% and 10%
- Population Normal (%) [6]: 77% and 75%
- Population Pyknosed Nuclei (%) [6]: 24%
- Population Tubulin-Different-Phenotype (%) [6]: 98% and 97%
- Total Cell Count [6]: 227 and 202
